ChEMBL document CHEMBL3046492, “Synthesis, insecticidal, and acaricidal activities of novel 2-aryl-pyrrole derivatives containing ester groups” (2008)
In brackets after ≈: the same amount, converted by molar mass.

Assays:
Assay type in all cases: functional
Mythimna separata [1] = assay: Insecticidal activity against fourth-instar larval stage of Mythimna separata (Oriental armyworm) in compound pretreated corn leaves assessed as mortality at 20 mg/kg at 25 +/-1 degC measured after 2 days
Tetranychus cinnabarinus [2] = assay: Acaricidal activity against adult two spot Tetranychus cinnabarinus (carmine spider mite) assessed as mortality at 25 +/-2 degC treated for 10 secs measured after 24 hr by slide immersion method
Outline: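 Thirty adult female mites were fixed dorsally on double-sided tape on a slide with a small brush. Slides were immersed and shaken for 10 s in diluted test solution, and excess liquid was removed. Slides were then held at 25 ± 2 °C in a Petri dish with moist filter paper. Dead mites were counted at 24 h. There were 3 replicates of 30 mites each, with chlorfenapyr as standard. LC50 was obtained by Finney probit analysis.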

Culex pipiens pallens [3] = assay: Insecticidal activity against fourth-instar larval stage of Culex pipiens pallens (mosquito) assessed as mortality at 0.25 mg/kg at 25 +/-1 degC after 2 days; settings: 48 h
Outline: (§1)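 Test solutions were prepared by adding 1 mL of each concentrated dilution to 99 mL water. Bioassays were run at 25 ± 1 °C on laboratory-reared insects.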

Aphis fabae [4] = assay: Insecticidal activity against apterous adult stage of Aphis fabae (black bean aphids) in soybean tender shoots assessed as mortality treated for 5 secs measured after 48 hr
Outline: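 This was a slightly modified FAO dip test. Soybean tender shoots carrying 40-60 healthy apterous adult aphids were dipped in diluted compound for 5 s. Excess fluid was removed, and shoots were kept in a conditioned room. Mortality was scored at 48 h, with testing at 25 ± 1 °C.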

Culex pipiens pallens [5] = assay: Insecticidal activity against fourth-instar larval stage of Culex pipiens pallens (mosquito) assessed as mortality at 0.50 mg/kg at 25 +/-1 degC after 2 days; settings: 48 h; outline: as §1
Nephotettix cincticeps [6] = assay: Insecticidal activity against third instar larval stage of Nephotettix cincticeps (green rice leafhopper) in rice seedlings assessed as mortality treated for 15 secs before larval infestation measured after 48 hr by seedling-dipping method
Nephotettix cincticeps [7] = assay: Toxic ratio, ratio of Chlorfenapyr LC50 to compound LC50 for third-instar larval stage of Nephotettix cincticeps (green rice leafhopper) measured after 48 hr by seedling-dipping method
Mythimna separata [8] = assay: Insecticidal activity against fourth-instar larval stage of Mythimna separata (Oriental armyworm) in compound pretreated corn leaves assessed as mortality at 10 mg/kg at 25 +/-1 degC measured after 2 days
Plutella xylostella [9] = assay: Insecticidal activity against second-instar larval stage of Plutella xylostella (diamondback moth) in fresh cabbage leaves assessed as mortality treated for 15 secs before larval infestation by leaf disk assay; settings: foliar
Tetranychus cinnabarinus [10] = assay: Toxic ratio, ratio of Chlorfenapyr LC50 to compound LC50 for adult two spot Tetranychus cinnabarinus (carmine spider mite) measured after 24 hr by slide immersion method
Plutella xylostella [11] = assay: Toxic ratio, ratio of Chlorfenapyr LC50 to compound LC50 for second-instar larval stage of Plutella xylostella (diamondback moth) by leaf disk assay
Culex pipiens pallens [12] = assay: Insecticidal activity against fourth-instar larval stage of Culex pipiens pallens (mosquito) assessed as mortality at 0.10 mg/kg at 25 +/-1 degC after 2 days; settings: 48 h; outline: as §1
Aphis fabae [13] = assay: Toxic ratio, ratio of Chlorfenapyr LC50 to compound LC50 for apterous adult stage of Aphis fabae (black bean aphids) measured after 48 hr
Tetranychus cinnabarinus [14] = assay: Acaricidal activity against adult Tetranychus cinnabarinus (carmine spider mite) in sieva bean plants assessed as mortality at 200 mg/kg treated for 3 secs measured after 2 days; settings: 48 h
Mythimna separata [15] = assay: Insecticidal activity against fourth-instar larval stage of Mythimna separata (Oriental armyworm) in compound pretreated corn leaves assessed as mortality at 5 mg/kg at 25 +/-1 degC measured after 2 days
Tetranychus cinnabarinus [16] = assay: Acaricidal activity against adult Tetranychus cinnabarinus (carmine spider mite) in sieva bean plants assessed as mortality at 100 mg/kg treated for 3 secs measured after 2 days; settings: 48 h
Tetranychus cinnabarinus [17] = assay: Acaricidal activity against adult Tetranychus cinnabarinus (carmine spider mite) in sieva bean plants assessed as mortality at 50 mg/kg treated for 3 secs measured after 2 days; settings: 48 h

Compound | mortality at 20 mg/kg (Mythimna separata [1]) [%] | LC50 (Tetranychus cinnabarinus [2]) [µg/mL] | mortality at 0.25 mg/kg (Culex pipiens pallens [3]) [%] | LC50 (Aphis fabae [4]) [µg/mL] | mortality at 0.5 mg/kg (Culex pipiens pallens [5]) [%] | LC50 (Nephotettix cincticeps [6]) [µg/mL] | RatioLC50 (Nephotettix cincticeps [7]) | mortality at 10 mg/kg (Mythimna separata [8]) [%] | LC50 (Plutella xylostella [9]) [µg/mL] | RatioLC50 (Tetranychus cinnabarinus [10]) | RatioLC50 (Plutella xylostella [11]) | mortality at 0.1 mg/kg (Culex pipiens pallens [12]) [%] | RatioLC50 (Aphis fabae [13]) | mortality at 200 mg/kg (Tetranychus cinnabarinus [14]) [%] | mortality at 5 mg/kg (Mythimna separata [15]) [%] | mortality at 100 mg/kg (Tetranychus cinnabarinus [16]) [%] | mortality at 50 mg/kg (Tetranychus cinnabarinus [17]) [%]
CC(C)CC(=O)OCn1c(-c2ccc(Cl)cc2)c(C#N)c(Br)c1C(F)(F)F | 100 | 0.43 (≈ 0.927 µM) | 100 | 17.8 (≈ 38.5 µM) | 100 | 34.1 (≈ 73.6 µM) | 0.79 | 100 | 1.88 (≈ 4.05 µM) | 2.65 | 0.97 | 100 | 0.69 | 100 | 0 | 100 | 100
CCOCn1c(-c2ccc(Cl)cc2)c(C#N)c(Br)c1C(F)(F)F [CHLORFENAPYR] | 100 | 1.14 (≈ 2.8 µM) | 100 | 12.2 (≈ 30 µM) | 100 | 26.8 (≈ 65.8 µM) | 1 | 100 | 1.82 (≈ 4.46 µM) | 1 | 1 | 100 | 1 | 100 | 0 | 97 | 93
